The values that follow come from ChEMBL document CHEMBL1145867, “Muraymycins, novel peptidoglycan biosynthesis inhibitors: synthesis and SAR of their analogues” (2003).

≈ marks a conversion by molar mass, not a printed value. Calls of active or inactive are those of the source.

One assay has as its system Bacteria. As to the kind of experiment: In vitro antimicrobial activity against gram-negative organisms (10). The class given is functional. Put shortly:
(§1)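 Broth microdilution per NCCLS guidance. Serial dilutions of each agent in microtiter plates are inoculated with each organism to 10⁵ CFU/mL and incubated 18–22 h at 35 C in ambient air. MIC is the lowest concentration giving complete growth inhibition, judged by the unaided eye.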

The nature of assay [1]: The inhibitory activity of compound against MraY or MurG at 100 ug/mL; No Inhibition.
The nature of assay [2]: The inhibitory activity of compound against MraY or MurG at 12.5 ug/mL; No Inhibition.
Assay [3] in a line: The inhibitory activity of compound against MraY or MurG at 25 ug/mL; No Inhibition.
Assay [4] can be described thus: The inhibitory activity of compound against MraY or MurG at 50 ug/mL; No Inhibition.
Assay [5] is described as follows: The inhibitory activity of compound against MraY or MurG at 6.25 ug/mL; No Inhibition.
Another assay has as its system Staphylococcus sp. As to the kind of experiment: In vitro antimicrobial activity against Staphylococci. The class given is functional, staphyl ococcus species. In outline: as §1
The test system of a further assay is Enterococcus sp. The assay is described as follows: In vitro antimicrobial activity against Enterococci. The class given is functional. In outline: as §1
Assay [6] in a line: The inhibitory activity of compound against MraY or MurG at 100 ug/mL; Inhibit.
Assay [7] in a line: The inhibitory activity of compound against MraY or MurG at 50 ug/mL; Inhibit.

What is called MIC is the smallest concentration in the dilution series that meets the test's criterion for growth inhibition. A low value points to a more susceptible organism. Regarding `COc1ccc(Cn2c(=O)ccn([C@@H]3OC([C@H](O)[C@H](NCCCNC(=O)[C@H](N)CCc4ccccc4)C(=O)OC(C)(C)C)[C@@H](O[Si](C)(C)C(C)(C)C)[C@H]3O[Si](C)(C)C(C)(C)C)c2=O)cc1` (stereo not given in full), the MIC with Bacteria, against Staphylococcus sp. and against Enterococcus sp. was more than 128 mg/L in each case. The Inhibitory activity result in assay [1], in [2], in assay [3], in assay [4] and in assay [5] was “inactive” in each case.
On to `COc1ccc(Cn2c(=O)ccn([C@@H]3OC([C@H](O)[C@H](NCCCNC(=O)[C@@H](CC(C)C)NC(=O)OCc4ccccc4)C(=O)OC(C)(C)C)[C@@H](O)[C@H]3O)c2=O)cc1` (stereo not given in full), for which the MIC against Bacteria, with Staphylococcus sp. and in the assay with Enterococcus sp. was more than 128 mg/L in each case.
As to `COc1ccc(Cn2c(=O)ccn([C@@H]3OC([C@H](O)[C@H](NCCCNC(=O)[C@H](N)CCC(=O)OC(C)(C)C)C(=O)OC(C)(C)C)[C@@H](O[Si](C)(C)C(C)(C)C)[C@H]3O[Si](C)(C)C(C)(C)C)c2=O)cc1` (stereo not given in full), the MIC in the assay with Bacteria, against Staphylococcus sp. and in the assay with Enterococcus sp. was more than 128 mg/L in each case. Also, the Inhibitory activity result in [1], in assay [2], in assay [3], in [4] and in [5] was “inactive” in each case.
With `CC(C)C(O)[C@@H](NC(=O)OCc1ccccc1)C(=O)NCCCN[C@H](C(=O)OC(C)(C)C)[C@@H](O)C1O[C@@H](n2ccc(=O)[nH]c2=O)[C@H](O[Si](C)(C)C(C)(C)C)[C@@H]1O[Si](C)(C)C(C)(C)C` (stereo not given in full), the MIC was more than 128 mg/L against Bacteria, more than 128 mg/L against Staphylococcus sp. and 64 mg/L (≈ 69.4 µM) against Enterococcus sp..
Take `COc1ccc(Cn2c(=O)ccn([C@@H]3OC([C@H](O)[C@H](NCCCNC(=O)[C@H](N)CC(=O)OCc4ccccc4)C(=O)OC(C)(C)C)[C@@H](O[Si](C)(C)C(C)(C)C)[C@H]3O[Si](C)(C)C(C)(C)C)c2=O)cc1` (stereo not given in full): the MIC was 128 mg/L (≈ 130 µM) against Bacteria, 16 mg/L (≈ 16.3 µM) in the assay on Staphylococcus sp. and 4 mg/L (≈ 4.06 µM) in the assay on Enterococcus sp.. The Inhibitory activity entry in assay [6] and in assay [7] was “Inhibit” in each case. For the same molecule, the Inhibitory activity result in assay [2], in assay [3] and in [5] was “inactive” each time.
On to `COc1ccc(Cn2c(=O)ccn([C@@H]3OC([C@H](O)[C@H](NCCCNC(=O)[C@@H](CC(C)C)NC(=O)[C@H](CCC/N=C(\N)N[N+](=O)[O-])NC(=O)N[C@H](C(=O)OCc4ccccc4)C(C)C)C(=O)OC(C)(C)C)[C@@H](O[Si](C)(C)C(C)(C)C)[C@H]3O[Si](C)(C)C(C)(C)C)c2=O)cc1` (stereo not given in full), for which the MIC in the assay with Bacteria, against Staphylococcus sp. and against Enterococcus sp. was more than 128 mg/L each time.
Regarding `COc1ccc(Cn2c(=O)ccn([C@@H]3OC([C@H](O)[C@H](NCCCNC(=O)[C@@H](CCC(=O)OC(C)(C)C)NC(=O)OCc4ccccc4)C(=O)OC(C)(C)C)[C@@H](O[Si](C)(C)C(C)(C)C)[C@H]3O[Si](C)(C)C(C)(C)C)c2=O)cc1` (stereo not given in full), the MIC in the assay on Bacteria was more than 128 mg/L; in the assay on Staphylococcus sp., 128 mg/L (≈ 117 µM); in the assay with Enterococcus sp., more than 128 mg/L.
Regarding `COc1ccc(Cn2c(=O)ccn([C@@H]3OC([C@H](O)[C@H](NCCCNC(=O)[C@@H](C)NC(=O)OCc4ccccc4)C(=O)OC(C)(C)C)[C@@H](O[Si](C)(C)C(C)(C)C)[C@H]3O[Si](C)(C)C(C)(C)C)c2=O)cc1` (stereo not given in full), the MIC was more than 128 mg/L against Bacteria, more than 128 mg/L against Staphylococcus sp. and 128 mg/L (≈ 130 µM) against Enterococcus sp..
`COc1ccc(Cn2c(=O)ccn([C@@H]3OC([C@H](O)[C@H](NCCCNC(=O)[C@@H](CC(C)C)NC(=O)OCc4ccccc4)C(=O)O)[C@@H](O)[C@H]3O)c2=O)cc1` (stereo not given in full): the results for the MIC with Bacteria, in the assay with Staphylococcus sp. and with Enterococcus sp. were more than 128 mg/L, more than 128 mg/L and 128 mg/L (≈ 173 µM), respectively.
In the case of `COc1ccc(Cn2c(=O)ccn([C@@H]3OC([C@H](O)[C@H](NCCCNC(=O)[C@H](NC(=O)[C@H](CCC/N=C(\N)N[N+](=O)[O-])NC(=O)N[C@H](C(=O)OCc4ccccc4)C(C)C)C(C)O)C(=O)OC(C)(C)C)[C@@H](O[Si](C)(C)C(C)(C)C)[C@H]3O[Si](C)(C)C(C)(C)C)c2=O)cc1` (stereo not given in full), the MIC against Bacteria was found to be 64 mg/L (≈ 48.7 µM); against Staphylococcus sp. it was 128 mg/L (≈ 97.4 µM); in the assay on Enterococcus sp., 64 mg/L (≈ 48.7 µM).
Regarding `COc1ccc(Cn2c(=O)ccn([C@@H]3OC([C@H](O)[C@H](NCCCNC(=O)[C@@H](CC(C)C)NC(=O)[C@H](CCC/N=C(\N)N[N+](=O)[O-])NC(=O)N[C@H](C(=O)OCc4ccccc4)C(C)C)C(=O)O)[C@@H](O)[C@H]3O)c2=O)cc1` (stereo not given in full), the MIC against Bacteria, in the assay on Staphylococcus sp. and against Enterococcus sp. was more than 128 mg/L each time.
As to `COc1ccc(Cn2c(=O)ccn([C@@H]3OC([C@H](O)[C@H](NCCCNC(=O)[C@H](NC(=O)OCc4ccccc4)C(O)C(C)C)C(=O)OC(C)(C)C)[C@@H](O[Si](C)(C)C(C)(C)C)[C@H]3O[Si](C)(C)C(C)(C)C)c2=O)cc1` (stereo not given in full), the values for the MIC in the assay with Bacteria, against Staphylococcus sp. and in the assay with Enterococcus sp. were more than 128 mg/L, more than 128 mg/L and 128 mg/L (≈ 123 µM), respectively.
Turning to `COc1ccc(Cn2c(=O)ccn([C@@H]3OC([C@H](O)[C@H](NCCCNC(=O)[C@@H](CCCCNC(=O)OCc4ccccc4)NC(=O)OCc4ccccc4)C(=O)OC(C)(C)C)[C@@H](O[Si](C)(C)C(C)(C)C)[C@H]3O[Si](C)(C)C(C)(C)C)c2=O)cc1` (stereo not given in full), the MIC against Bacteria, against Staphylococcus sp. and against Enterococcus sp. was more than 128 mg/L in each case.
For the molecule `COc1ccc(Cn2c(=O)ccn([C@@H]3OC([C@H](O)[C@H](NCCCNC(=O)[C@@H](CC(C)C)NC(=O)[C@H](CCCN=C(N)N)NC(=O)N[C@H](C(=O)O)C(C)C)C(=O)OC(C)(C)C)[C@@H](O[Si](C)(C)C(C)(C)C)[C@H]3O[Si](C)(C)C(C)(C)C)c2=O)cc1` (stereo not given in full), the MIC against Bacteria, in the assay with Staphylococcus sp. and in the assay with Enterococcus sp. was more than 128 mg/L in each case.
Regarding `COc1ccc(Cn2c(=O)ccn([C@@H]3OC([C@H](O)[C@H](NCCCNC(=O)[C@H](NC(=O)[C@H](CCC/N=C(\N)N[N+](=O)[O-])NC(=O)N[C@H](C(=O)OCc4ccccc4)C(C)C)C(O)C(C)C)C(=O)OC(C)(C)C)[C@@H](O[Si](C)(C)C(C)(C)C)[C@H]3O[Si](C)(C)C(C)(C)C)c2=O)cc1` (stereo not given in full), the MIC against Bacteria, in the assay with Staphylococcus sp. and with Enterococcus sp. was more than 128 mg/L each time.
On to `COc1ccc(Cn2c(=O)ccn([C@@H]3OC([C@H](O)[C@H](NCCCNC(=O)[C@@H](CCc4ccccc4)NC(=O)OCc4ccccc4)C(=O)OC(C)(C)C)[C@@H](O[Si](C)(C)C(C)(C)C)[C@H]3O[Si](C)(C)C(C)(C)C)c2=O)cc1` (stereo not given in full), for which the MIC in the assay with Bacteria is more than 128 mg/L; in the assay on Staphylococcus sp., 128 mg/L (≈ 119 µM); against Enterococcus sp., 128 mg/L (≈ 119 µM).
Turning to `COc1ccc(Cn2c(=O)ccn([C@@H]3OC([C@H](O)[C@H](NCCCNC(=O)[C@@H](CC(=O)OCc4ccccc4)NC(=O)OCc4ccccc4)C(=O)OC(C)(C)C)[C@@H](O[Si](C)(C)C(C)(C)C)[C@H]3O[Si](C)(C)C(C)(C)C)c2=O)cc1` (stereo not given in full), the minimal inhibitory concentration (MIC) was more than 128 mg/L in the assay on Bacteria, more than 128 mg/L in the assay on Staphylococcus sp. and 4 mg/L (≈ 3.58 µM) with Enterococcus sp..
Consider `COc1ccc(Cn2c(=O)ccn([C@@H]3OC([C@H](O)[C@H](NCCCNC(=O)[C@@H](CC(C)C)NC(=O)[C@H](CCCN=C(N)N)NC(=O)N[C@H](C(=O)O)C(C)C)C(=O)O)[C@@H](O)[C@H]3O)c2=O)cc1` (stereo not given in full), for which the MIC with Bacteria, in the assay on Staphylococcus sp. and in the assay on Enterococcus sp. was more than 128 mg/L each time. Further, the Inhibitory activity result in assay [1], in assay [2], in assay [3], in assay [4] and in [5] was “inactive” in each case.
Take `COc1ccc(Cn2c(=O)ccn([C@@H]3OC([C@H](O)[C@H](NCCCNC(=O)[C@H](N)CC(C)C)C(=O)OC(C)(C)C)[C@@H](O)[C@H]3O)c2=O)cc1` (stereo not given in full): the minimal inhibitory concentration (MIC) in the assay on Bacteria, with Staphylococcus sp. and in the assay with Enterococcus sp. was more than 128 mg/L each time.
On to `COc1ccc(Cn2c(=O)ccn([C@@H]3OC([C@H](O)[C@H](NCCCNC(=O)[C@H](N)CC(C)C)C(=O)O)[C@@H](O)[C@H]3O)c2=O)cc1` (stereo not given in full), for which the MIC in the assay with Bacteria was more than 128 mg/L; in the assay with Staphylococcus sp. it was more than 128 mg/L; against Enterococcus sp. it was 128 mg/L (≈ 211 µM).
